Screening results as filed in PubChem.
HCV core dimer – inhibitors of HCV core protein dimerization, primary screen, biochemical, TR-FRET, high-throughput. AID 1899, 2009. 300,000 tested, 0.33% active. TR-FRET GST/Flag-core106 dimerization, 1536-well. inhibition, % at 5 µM;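 active = inhibition above the mean of all tested compounds plus 3 SD, set per screening campaign, cut at about 45% in these data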
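Material: GST/Flag-tagged HCV core106 proteins. Incubation: 4 h, 22.5 °C incubation. Read-out basis: inhibition (%) from 671 over 617 nm ratio. Measured by: TR-FRET, excitation 340 nm, emission 617 and 671 nm.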
MEX-5 binding – MEX-5 zinc finger RNA-binding disruptors – biochemical, C. elegans, fluorescence polarization, MLPCN library, primary screen; activity score (negative = inhibition of binding), % at 10 µM; MEX-5/FITC-TCR2 RNA binding; stronger effect = lower value; 300,000 tested, 0.38% active; Zinc finger protein mex-5 (Caenorhabditis elegans), Q9XUB2;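 active = inhibition past about -25% in most replicates, and total fluorescence under double the plate's negative control median, limit read from the data; inconclusive = replicates evenly split on the limit, or fluorescence at least double controls; inactive = too little inhibition in most replicates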
Target sequence (Q9XUB2 whole entry, looked up): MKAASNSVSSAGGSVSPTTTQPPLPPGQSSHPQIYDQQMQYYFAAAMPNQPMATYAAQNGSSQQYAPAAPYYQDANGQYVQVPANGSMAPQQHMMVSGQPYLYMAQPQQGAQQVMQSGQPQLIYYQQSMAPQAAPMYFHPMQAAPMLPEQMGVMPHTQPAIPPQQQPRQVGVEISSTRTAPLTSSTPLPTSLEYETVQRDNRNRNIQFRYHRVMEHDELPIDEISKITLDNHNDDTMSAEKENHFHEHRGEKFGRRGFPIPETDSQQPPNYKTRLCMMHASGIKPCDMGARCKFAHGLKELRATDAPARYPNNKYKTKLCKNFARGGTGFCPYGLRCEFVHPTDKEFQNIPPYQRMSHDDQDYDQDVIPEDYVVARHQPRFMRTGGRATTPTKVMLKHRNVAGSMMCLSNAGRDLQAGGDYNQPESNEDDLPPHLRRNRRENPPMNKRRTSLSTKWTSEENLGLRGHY
NS3 helicase inh – inhibitors of HCV NS3 helicase, primary screen, biochemical, Cy5 molecular beacon fluorescence | Hepatitis C virus NS3 helicase | NS3 helicase DNA unwinding | inhibition, % at 10.9 µM | 290,000 tested, 0.56% active | AID 1800, 2009;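 active = inhibition above the mean of all tested compounds plus 3 SD, set per campaign, cut at about 35% in these data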
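Assay system – hepatitis C virus NS3 helicase domain fragment enzyme · Buffer or medium – MOPS pH 6.5, MgCl2, DTT, Tween20, BSA · Reagent – Cy5/quencher beacon DNA duplex and ATP to start · Compound – single 10.9 µM dose · Timing – 1 h at 25 °C · Technique – Cy5 beacon fluorescence read at start and 1 h · Measure – % inhibition of unwinding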
EBV gp42 block – Epstein-Barr virus gp42 inhibitors, primary screen, biochemical, uHTS, fluorescence polarization; Fluorescence polarization binding assay, mP read-out; inhibition, % (tested at 21.74 µM); 220,000 tested, 0.42% active; AID 1085, 2008; in the data active = inhibition above about 50%
EBNA-1 inhibitor – EBNA-1 DNA-binding inhibitors, primary screen, biochemical, fluorescence polarization | inhibition, % at 14.8 µM | 300,000 tested, 0.34% active; in the data active = inhibition above about 28%
ZTA counter – ZTA (EBV) inhibition in EBNA-1 counter-screen; 320,000 tested, 0.15% active; P03206; ZTA-DNA binding, fluorescence polarization; inhibition, % at 11 µM; in the data active = inhibition above about 33%
Target sequence (P03206 whole entry, looked up): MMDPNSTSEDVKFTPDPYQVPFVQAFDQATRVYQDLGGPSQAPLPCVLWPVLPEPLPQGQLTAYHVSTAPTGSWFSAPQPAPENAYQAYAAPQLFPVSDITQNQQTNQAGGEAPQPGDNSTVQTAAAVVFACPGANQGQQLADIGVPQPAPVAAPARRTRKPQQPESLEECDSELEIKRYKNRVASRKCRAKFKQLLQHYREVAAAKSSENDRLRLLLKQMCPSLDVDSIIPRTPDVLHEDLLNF
Of the large screens only hits and unclear results are named; the others gave an inactive call. Hits are enriched below; roughly 1.7% of the tested compounds scored in any of these assays.

Cc1cccc(Cc2cnc(NC(=O)CN3C(=O)/C(=C/c4ccccc4)SC3=S)s2)c1	HCV core dimer 62
O=[N+]([O-])c1cccc(NNS(=O)(=O)c2ccccc2F)c1	none (no result: EBV gp42 block)
COc1ccc(OCCn2cc(/C=C(\C#N)C(=O)NCc3ccco3)c3ccccc32)cc1	none
O=c1c2c3c(sc2n2cnnc2n1Cc1ccccc1)CN(Cc1ccccc1)CC3	HCV core dimer 51 (no result: EBV gp42 block)
COc1cccc(CNC(=O)CCNC(=O)C2CCN(S(=O)(=O)c3ccccc3)CC2)c1	none (no result: EBV gp42 block)
CCN1CCN(Cc2c(O)ccc3c2O/C(=C\C=C\c2ccccc2)C3=O)CC1	MEX-5 binding inconclusive, NS3 helicase inh 36
CCOC(=O)Cc1nc2ccccc2n(CC#N)c1=O	MEX-5 binding -33
CCC1=NN2C(=N)/C(=C\c3cccn3-c3cccc(Cl)c3)C(=O)N=C2S1	none
CCC(C)Sc1ccc([C@@H]2[C@@H]3C(=O)N(C)C(=O)[C@@H]3[C@]3(C(=O)OC)CCCCN23)cc1 (stereo partly specified)	none (no result: NS3 helicase inh, EBV gp42 block)
COc1ccc(N=C2NC(=O)S/C2=C\c2ccc(N(C)C)cc2)cc1	EBV gp42 block 95.1
CC(=O)Nc1ccc(NC(=O)c2cccc(-c3cc4ccccc4oc3=O)c2)cc1	none
CCOC(=O)c1ccc(-c2ccc(C=O)o2)cc1	MEX-5 binding -27
Cc1ccc(OCC(=O)Nc2oc(-c3ccccc3)c(-c3ccccc3)c2C#N)cc1	HCV core dimer 47 (no result: EBV gp42 block)
CC(=O)c1ccc(NC(=O)CSc2nnc(-c3ccco3)c(-c3ccco3)n2)cc1	none
N#Cc1c(-c2ccco2)cc(-c2ccccn2)nc1N	HCV core dimer 73.2
O=C(Nc1ccccc1O)c1c(O)c2c([nH]c1=O)CCCC2	none
Cn1c(SCC(=O)Nc2ccc(NC(=O)c3ccccc3)cc2)nnc1-c1ccncc1	none (no result: EBV gp42 block)
Oc1ccc2ccccc2c1C=Nc1ccc(Cl)cn1	EBV gp42 block 82
O=C1c2cccc3cccc(c23)C(=O)N1OS(=O)(=O)c1ccc(Br)cc1	none
Cc1ccccc1Nc1nc(Cl)c(C=O)s1	MEX-5 binding -40.8
Cc1ccc(Cl)cc1N1CCN(C(=O)CSc2ccsc2[N+](=O)[O-])CC1	HCV core dimer 57
CCC1(c2ccccc2)NC(=O)N(CC(=O)Nc2ccc(Cl)c(S(=O)(=O)N3CCCCC3)c2)C1=O (stereo unspecified)	none (no result: NS3 helicase inh, EBV gp42 block)
O=C(CSc1nc(-c2ccccc2)cs1)NCCN1C(=O)CSC1=O	none
COc1cccc(N2C(=O)CC(Nc3ccc(N4CCOCC4)cc3)C2=O)c1 (stereo unspecified)	none
Cc1cc2oc(C(=O)Nc3ccc(S(=O)(=O)Nc4nccs4)cc3)cc(=O)c2cc1Cl	HCV core dimer 58
COc1ccc(C2C(C(C)=O)=C(C)N=c3s/c(=C\c4cc(C)n(C)c4C)c(=O)n32)c(OC)c1 (stereo unspecified)	MEX-5 binding -38, EBV gp42 block 92
Cc1cccc2cc3c(nc12)-c1ccccc1C3=O	none (no result: EBV gp42 block)
CN(CC(=O)Nc1c(Cl)cccc1Cl)C(=O)C1CCN(C(=O)Nc2ccccc2)CC1	none (no result: NS3 helicase inh, EBV gp42 block)
O=c1c2ccccc2ncn1-c1ccc([N+](=O)[O-])cc1Cl	none (no result: EBV gp42 block)
COc1ccccc1N(Cc1cc(=O)[nH]c2ccccc12)C(C)=O	none (no result: EBV gp42 block)
O=c1ccc(-c2ccc(S(=O)(=O)N3CCN(c4ccccc4)CC3)o2)n[nH]1	none (no result: EBV gp42 block)
Nc1nc(O)c(N=Nc2ccc(S(N)(=O)=O)cc2)c(=O)[nH]1	none (no result: HCV core dimer, EBV gp42 block, EBNA-1 inhibitor, ZTA counter)
Cn1nnnc1Sc1ncnc2scc(-c3ccc([N+](=O)[O-])cc3)c12	none (no result: HCV core dimer, MEX-5 binding, NS3 helicase inh, EBV gp42 block, EBNA-1 inhibitor)
CCc1ccc(OC)c(S(=O)(=O)Nc2ccc(Cc3ccncc3)cc2)c1	none (no result: EBV gp42 block)
COc1cc2ccccc2cc1C(=O)Nc1ccc(C)cn1	none (no result: EBV gp42 block)
O=C(OCc1cc(=O)n2c(n1)sc1ccccc12)c1ccc(O)cc1	HCV core dimer 50
O=C(NCc1ccco1)c1nn2c(C(F)(F)F)cc(-c3cccs3)nc2c1Br	HCV core dimer 53.8
NS(=O)(=O)c1ccc(N=Nc2c(-c3ccccc3)[nH]n(-c3nc(-c4ccccc4)cs3)c2=O)cc1	HCV core dimer 46
O=S(=O)(NCCSCc1ccc(Cl)cc1Cl)c1ccc2c(c1)OCCO2	none
CC(=O)c1ccc(N=Nc2c(C)[nH][nH]c2=O)cc1	none (no result: MEX-5 binding, NS3 helicase inh, EBV gp42 block)
Cc1cc(SCC(=O)c2cccc([N+](=O)[O-])c2)nc(=O)[nH]1	HCV core dimer 71 (no result: EBV gp42 block)
Cc1ccc2nc(N3CCN(S(=O)(=O)c4ccc(C)c(Cl)c4)CC3)c(C#N)cc2c1	HCV core dimer 61.9
O=C(OCCN1C(=O)c2cccc3c(N4CCOCC4)ccc(c23)C1=O)c1cccc(Cl)c1	MEX-5 binding inconclusive, EBV gp42 block 152
CCOc1ccc(NC(=O)CCC(=O)N/N=C(\C)c2cccs2)cc1	none (no result: EBV gp42 block)
COc1ccc(O)c(/C=N/NC(=S)NCCc2ccccc2)c1	none (no result: EBV gp42 block)
O=S(=O)(Nc1nc2ccccc2nc1NCc1ccco1)c1ccc(Cl)cc1	none
CC(C)C(NC(=O)c1ccccc1F)C(=O)NCc1ccccc1 (stereo unspecified)	none (no result: EBV gp42 block)
CN1/C(=C/C=C(C#N)C#N)C(C)(C)c2ccccc21	MEX-5 binding -87, EBV gp42 block 54
CC(=O)N1CCc2c(sc(NC(=O)C3CCCCC3)c2C(N)=O)C1	MEX-5 binding -27.2 (no result: EBV gp42 block)
Cc1ccc(/C=C/C2=Cc3c(sc(NC(=O)CSc4n[nH]c(N)n4)c3C#N)C(C)(C)C2)o1	HCV core dimer 89, NS3 helicase inh 45, EBV gp42 block 77, EBNA-1 inhibitor 49
N#C/C(=C\C=C\c1ccccc1)c1nc(-c2ccc3c(c2)OCO3)cs1	EBV gp42 block 156
CC(C)(C)NC(=O)CN(C(=O)CNS(=O)(=O)c1ccc(Cl)cc1)c1ccc2c(c1)OCCO2	none (no result: EBV gp42 block)
COc1ccc(NC(=O)C2Cc3ccccc3CN2C(=O)c2ccccc2)cn1 (stereo unspecified)	MEX-5 binding -38, EBV gp42 block 64
CC1=Nc2nc(N3CCCCC3)c(C#N)c3c4c(nc(c23)N1)N(c1ccc(C(C)C)cc1)C(=O)C4	HCV core dimer 46
Cc1nc(NC(=O)c2ccccc2)sc1-c1csc(Nc2ccc(C(=O)O)cc2)n1	EBV gp42 block 71 (no result: HCV core dimer, EBNA-1 inhibitor, ZTA counter)
CC(=O)Nc1c2c3c(cccc3n(C)c1=O)C(=O)c1ccccc1-2	none
COc1ccccc1-n1c(=O)c(C#N)c(-c2ccc([N+](=O)[O-])cc2)c2cc(C(=O)c3cc(F)ccc3O)cnc21	HCV core dimer 49
